{"data": "Published values collected from several papers", "FGFR1": "Fibroblast growth factor receptor 1 (FGFR1, Homo sapiens, UniProt P11362)", "FGFR1 V561M": "Fibroblast growth factor receptor 1 (FGFR1, Homo sapiens, UniProt P11362, V561M)"}
{"Structure (SMILES)": "CSc1cccnc1N1CCN(Cc2nc3ccccc3[nH]2)CC1", "target": "FGFR1", "assay": "cell-free assay, competition with immobilised ligand", "setting": "1 µM", "measurement": "remaining binding", "value": "100%"}
{"Structure (SMILES)": "CCOc1cc(-c2nncn2C)ccc1Nc1ncc2cc(C)nc(NCC(C)(C)C)c2n1", "target": "FGFR1", "assay": "enzyme activity, inhibitor, FRET", "setting": "1 µM", "measurement": "inhibition", "value": "< 15%"}
{"Structure (SMILES)": "Cc1ccc(C(=O)Nc2ccc(CN3CCN(C)CC3)c(C(F)(F)F)c2)cc1C#Cc1cnc2cccnn12", "target": "FGFR1", "assay": "cell-free assay", "setting": "23.5 nM", "measurement": "remaining signal", "value": "4.8%"}
{"Structure (SMILES)": "Cc1ccc(NC(=O)c2ccc(C)c(C(F)(F)F)c2)cc1C#Cc1nn(C2CCC(O)CC2)c2ncnc(N)c12 (stereo not drawn)", "target": "FGFR1 V561M", "assay": "cell-free assay", "setting": "10 µM", "measurement": "remaining signal", "value": "40%"}
{"Structure (SMILES)": "C=CC(=O)Nc1cc(Nc2nccc(Nc3cc(Cl)c(F)cc3C(C)(C)O)n2)c(OC)cc1N1CC[C@@H](N(C)C)C1", "target": "FGFR1", "assay": "enzyme activity, inhibitor", "setting": "1 µM", "measurement": "inhibition", "value": "3%"}
{"Structure (SMILES)": "CN(c1nccc(-c2cnn3ncccc23)n1)C1CC1", "target": "FGFR1", "assay": "binding", "setting": "1 µM", "measurement": "remaining binding", "value": "75%"}
{"Structure (SMILES)": "CNCc1ccccc1-c1csc([C@@H](C)Nc2nc(C)nc3cc(OC)c(OC)cc23)c1", "target": "FGFR1", "assay": "cell-free assay, competition with immobilised ligand", "setting": "1 µM", "measurement": "remaining binding", "value": "100%"}
{"Structure (SMILES)": "O=C1NC(=O)c2cc(Nc3ccc(F)cc3)c(Nc3ccc(F)cc3)cc21", "target": "FGFR1", "assay": "cell-free assay", "setting": "0.5 µM", "measurement": "remaining signal", "value": "92.1%"}
{"Structure (SMILES)": "Cc1cc(NC(=O)c2cccc3cc(-c4cccc5[nH]nc(N)c45)ccc23)ccc1F", "target": "FGFR1", "assay": "enzyme activity, inhibitor", "setting": "0.1 µM", "measurement": "activity vs control", "value": "95%"}
{"Structure (SMILES)": "Oc1cccc(-c2nc(N3CCOCC3)c3oc4ncccc4c3n2)c1", "target": "FGFR1", "assay": "cell-free assay", "setting": "0.5 µM", "measurement": "remaining signal", "value": "91.7%"}
{"Structure (SMILES)": "COc1cc(/C=C/C(=O)c2ccc(NC3=C(Cl)C(=O)c4ccccc4C3=O)cc2)cc(OC)c1OC", "target": "FGFR1", "assay": "enzyme activity, inhibitor, ADP detection", "setting": "1 µM", "measurement": "inhibition", "value": "> 70%"}
{"Structure (SMILES)": "CC/C(=N\\NC(=O)NCc1cccc(O)c1)c1ccc(O)c(C)c1O", "target": "FGFR1", "assay": "enzyme activity, inhibitor", "setting": "0.1 µM", "measurement": "inhibition", "value": "6.1%"}
{"Structure (SMILES)": "C/C=C/C(=O)NCc1ccc(-n2nc3c(=O)[nH]nc(N)c3c2-c2oc3ccc(C)cc3c2C)cc1", "target": "FGFR1", "assay": "enzyme activity, inhibitor, ELISA", "setting": "10 nM", "measurement": "inhibition", "value": "11.1%"}
{"Structure (SMILES)": "CNC(=O)c1cc(Oc2ccc(NC(=O)Nc3ccc(Cl)c(C(F)(F)F)c3)cc2)ccn1", "target": "FGFR1 V561M", "assay": "cell-free assay", "setting": "0.3 µM", "measurement": "inhibition", "value": "26%"}
{"Structure (SMILES)": "O=S(=O)(NC1CCC(c2cc(F)ccc2F)(S(=O)(=O)c2ccc(Cl)cc2)CC1)C(F)(F)F (stereo not drawn)", "target": "FGFR1", "assay": "cell-free assay, competition with immobilised ligand", "setting": "1 µM", "measurement": "remaining binding", "value": "100%"}
{"Structure (SMILES)": "CCOC(=O)c1c(C)[nH]c(/C=C2\\C(=O)Nc3ccccc32)c1C", "target": "FGFR1", "assay": "cell-free assay", "setting": "0.5 µM", "measurement": "remaining signal", "value": "78.6%"}
{"Structure (SMILES)": "COc1cc2ncnc(Nc3ccc(Oc4ccccc4)cc3C)c2cc1OC", "target": "FGFR1", "assay": "enzyme activity, inhibitor", "setting": "1 µM", "measurement": "inhibition", "value": "5%"}
{"Structure (SMILES)": "CC(=O)N1CCC(c2ccc(C(=O)NC3=NCCN3)cc2C(F)(F)F)CC1", "target": "FGFR1", "assay": "cell-free assay, competition with immobilised ligand", "setting": "1 µM", "measurement": "remaining binding", "value": "100%"}
{"Structure (SMILES)": "CNc1cccc2cc(C(=O)Nc3ccc(C(=O)O)cc3)c(=O)[nH]c12", "target": "FGFR1", "assay": "enzyme activity, inhibitor", "setting": "10 µM", "measurement": "inhibition", "value": "9.9%"}
{"Structure (SMILES)": "CC(C)(O)c1cncc(-c2nc3ccc(F)cc3n2C2CC2)c1", "target": "FGFR1", "assay": "cell-free assay, competition with immobilised ligand", "setting": "1 µM", "measurement": "remaining binding", "value": "100%"}
{"Structure (SMILES)": "Oc1ccc(-c2nc(-c3ccncc3)c(-c3ccc(F)cc3)[nH]2)cc1", "target": "FGFR1", "assay": "cell-free assay", "setting": "0.5 µM", "measurement": "remaining signal", "value": "86.8%"}
{"Structure (SMILES)": "Cc1cc(C)c(-n2ccn3nc(-c4cccnc4)cc23)cc1NC(=O)c1cc(C#N)cc(S(F)(F)(F)(F)F)c1", "target": "FGFR1", "assay": "cell-free assay, competition with immobilised ligand", "setting": "0.1 µM", "measurement": "remaining binding", "value": "85.5%"}
{"Structure (SMILES)": "COc1cc(/C=C/C(=O)CC(=O)/C=C/c2ccc(O)c(OC)c2)ccc1O", "target": "FGFR1", "assay": "enzyme activity, inhibitor", "setting": "1 µM", "measurement": "activity vs control", "value": "102%"}
{"Structure (SMILES)": "CCC(=N\\O)/C(C)=C/c1ccc(F)cc1", "target": "FGFR1", "assay": "cell-free assay, competition with immobilised ligand", "setting": "1 µM", "measurement": "remaining binding", "value": "100%"}
{"Structure (SMILES)": "CCN(CC)CCNC(=O)c1c(C)[nH]c(/C=C2\\C(=O)Nc3ccc(F)cc32)c1C", "target": "FGFR1", "assay": "cell-free assay", "setting": "0.5 µM", "measurement": "remaining signal", "value": "66.1%"}
{"Structure (SMILES)": "CCC(=O)N[C@@H]1CC[C@H](C(=O)N(C)c2ccc(-c3nc4ccccc4o3)cc2)C1", "target": "FGFR1", "assay": "cell-free assay, competition with immobilised ligand", "setting": "1 µM", "measurement": "remaining binding", "value": "87%"}
{"Structure (SMILES)": "CN(c1ncccc1CNc1nc(Nc2ccc3c(c2)CC(=O)N3)ncc1C(F)(F)F)S(C)(=O)=O", "target": "FGFR1", "assay": "enzyme activity, inhibitor", "setting": "1 µM", "measurement": "inhibition", "value": "80.1%"}
